Holding throughout (format): functional
Assay [1] concerns Staphylococcus aureus. Kind of assay: Antibacterial activity against Staphylococcus aureus CCM 4516/08 after 24 hrs by microbroth dilution method. The conditions noted are these: CCM 4516/08, 24 h. Summed up: (§1)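 Microbroth dilution modified per M07-A07 in Mueller-Hinton broth, pH 7.4 (±0.2). Inoculum in sterile water adjusted to 0.5 McFarland. MIC taken as growth reduction of at least 90% (IC90) versus control, read visually and at 540 nm after 24 and 48 h incubation in the dark.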
On the technique in general: Dilution methods test growth across graded concentrations, often in twofold steps.

In assay [2] the test system is Staphylococcus aureus. Kind of assay: Antibacterial activity against Staphylococcus aureus CCM 4516/08 after 48 hrs by microbroth dilution method. The conditions noted are these: CCM 4516/08, 48 h. Summed up:
(§2)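 Microdilution broth method modified after M07-A07 in Mueller-Hinton broth adjusted to pH 7.4 (±0.2). Inoculum prepared in sterile water to 0.5 McFarland (1.5 × 10^8 CFU/mL). MIC taken as growth reduction versus control (IC95 per table header), read visually and spectrophotometrically at 540 nm after 24 and 48 h incubation in the dark.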

Assay [3] has as its system Staphylococcus aureus. Kind of assay: Antibacterial activity against methicillin-resistant Staphylococcus aureus H 5996/08 after 24 hrs by microbroth dilution method. The conditions noted are these: H 5996/08, 24 h. Summed up:
as §2

Assay [4] has as its system Staphylococcus aureus. Put plainly: Antibacterial activity against methicillin-resistant Staphylococcus aureus H 5996/08 after 48 hrs by microbroth dilution method. The following applies: H 5996/08, 48 h. Summed up: as §2
In assay [5] the test system is Staphylococcus epidermidis. Kind of assay: Antibacterial activity against Staphylococcus epidermidis H 6966/08 after 24 hrs by microbroth dilution method. The following applies: H 6966/08, 24 h. Summed up:
as §1

The subject of assay [6] is Staphylococcus epidermidis. Put plainly: Antibacterial activity against Staphylococcus epidermidis H 6966/08 after 48 hrs by microbroth dilution method. The following applies: H 6966/08, 48 h. Summed up:
as §1

Assay [7] has as its system Enterococcus sp. Kind of assay: Antibacterial activity against Enterococcus sp. J 14365/08 after 24 hrs by microbroth dilution method. The conditions noted are these: J 14365/08, 24 h. Summed up: as §1
The test system of assay [8] is Enterococcus sp. Put plainly: Antibacterial activity against Enterococcus sp. J 14365/08 after 48 hrs by microbroth dilution method. The following applies: J 14365/08, 48 h. Summed up: as §1
For assay [9], the system named is Escherichia coli. Kind of assay: Antibacterial activity against Escherichia coli CCM 4517 after 24 hrs by microbroth dilution method. The following applies: CCM 4517, 24 h. The method in brief:
as §1

The subject of assay [10] is Escherichia coli. Put plainly: Antibacterial activity against Escherichia coli CCM 4517 after 48 hrs by microbroth dilution method. The conditions noted are these: CCM 4517, 48 h. The method in brief:
as §1

Assay [11] has as its system Klebsiella pneumoniae. Put plainly: Antibacterial activity against Klebsiella pneumoniae D 11750/08 after 24 hrs by microbroth dilution method. The conditions noted are these: D 11750/08, 24 h. Summed up: as §1
Assay [12] relates to Klebsiella pneumoniae. Kind of assay: Antibacterial activity against Klebsiella pneumoniae D 11750/08 after 48 hrs by microbroth dilution method. The conditions noted are these: D 11750/08, 48 h. Summed up: as §1
In assay [13] the test system is Klebsiella pneumoniae. Put plainly: Antibacterial activity against ESBL-positive Klebsiella pneumoniae J 14368/08 after 24 hrs by microbroth dilution method. The conditions noted are these: J 14368/08, 24 h. Summed up:
as §1

Assay [14] has as its system Klebsiella pneumoniae. Put plainly: Antibacterial activity against ESBL-positive Klebsiella pneumoniae J 14368/08 after 48 hrs by microbroth dilution method. The conditions noted are these: J 14368/08, 48 h. The method in brief: as §1
Assay [15] deals with Candida albicans. Put plainly: Antifungal activity against Candida albicans ATCC 44859 after 24 hrs by microbroth dilution method. The following applies: ATCC 44859, 24 h.
For assay [16], the system named is Candida albicans. Put plainly: Antifungal activity against Candida albicans ATCC 44859 after 48 hrs by microbroth dilution method. The following applies: ATCC 44859, 48 h.
For assay [17], the system named is Candida tropicalis. Put plainly: Antifungal activity against Candida tropicalis 156 after 24 hrs by microbroth dilution method. The conditions noted are these: Candida tropicalis, 156, 24 h.
In assay [18] the test system is Candida tropicalis. Kind of assay: Antifungal activity against Candida tropicalis 156 after 48 hrs by microbroth dilution method. The following applies: Candida tropicalis, 156, 48 h.
Assay [19] has as its system Pichia kudriavzevii. Put plainly: Antifungal activity against Candida krusei E28 after 24 hrs by microbroth dilution method. The following applies: E28, 24 h.
The subject of assay [20] is Pichia kudriavzevii. Put plainly: Antifungal activity against Candida krusei E28 after 48 hrs by microbroth dilution method. The following applies: E28, 48 h.
The subject of assay [21] is Nakaseomyces glabratus. Kind of assay: Antifungal activity against Candida glabrata 20/I after 24 hrs by microbroth dilution method.
Assay [22] concerns Nakaseomyces glabratus. Kind of assay: Antifungal activity against Candida glabrata 20/I after 48 hrs by microbroth dilution method.
The test system of assay [23] is Trichosporon asahii. Put plainly: Antifungal activity against Trichosporon asahii 1188 after 24 hrs by microbroth dilution method. The following applies: Trichosporon asahii, 1188, 24 h.
Assay [24] has as its system Trichosporon asahii. Put plainly: Antifungal activity against Trichosporon asahii 1188 after 48 hrs by microbroth dilution method. The following applies: Trichosporon asahii, 1188, 48 h.
Assay [25] relates to Lichtheimia corymbifera. Put plainly: Antifungal activity against Absidia corymbifera 272 after 24 hrs by microbroth dilution method. The following applies: Lichtheimia corymbifera, 272, 24 h.
The subject of assay [26] is Lichtheimia corymbifera. Kind of assay: Antifungal activity against Absidia corymbifera 272 after 48 hrs by microbroth dilution method. The conditions noted are these: Lichtheimia corymbifera, 272, 48 h.
Assay [27] concerns Trichophyton mentagrophytes. Kind of assay: Antifungal activity against Trichophyton mentagrophytes 445 after 72 hrs by microbroth dilution method. The conditions noted are these: Trichophyton mentagrophytes, 445, 72 h.
For assay [28], the system named is Trichophyton mentagrophytes. Put plainly: Antifungal activity against Trichophyton mentagrophytes 445 after 120 hrs by microbroth dilution method. The following applies: Trichophyton mentagrophytes, 445, 120 h.

Structures are written as SMILES. ≈ marks a conversion by molar mass, not a printed value.

Take `O=C(NCCc1ccccc1)Oc1ccc(Cl)cc1C(=O)Nc1ccc(Cl)cc1`: the MIC was 3.9 µM (≈ 1.67 µg/mL) in [1]; 15.6 µM (≈ 6.71 µg/mL) in [2]; 3.9 µM (≈ 1.67 µg/mL) in [3]; 15.6 µM (≈ 6.71 µg/mL) in assay [4]; 3.9 µM (≈ 1.67 µg/mL) in [5]; 15.6 µM (≈ 6.71 µg/mL) in assay [6]. In addition, the MIC in [7] amounted to 500 µM (≈ 215 µg/mL); in assay [8], 500 µM (≈ 215 µg/mL); in assay [9], 125 µM (≈ 53.7 µg/mL); in assay [10] it was 500 µM (≈ 215 µg/mL); in [11] it was 500 µM (≈ 215 µg/mL); in assay [12], 500 µM (≈ 215 µg/mL). For the same molecule, the MIC in [13] is 31.2 µM (≈ 13.4 µg/mL); in assay [14] it was 31.2 µM (≈ 13.4 µg/mL); in [15], above 500 µM; in assay [16], above 500 µM; in assay [17] it was above 500 µM; in assay [18] it was above 500 µM. The MIC in [19], in assay [20], in assay [21], in [22], in [23] and in assay [24] was above 500 µM in each case. Further, the MIC in assay [25] was above 500 µM; in [26] it was above 500 µM; in [27], 1.95 µM (≈ 0.837 µg/mL); in assay [28], 1.95 µM (≈ 0.837 µg/mL).

For the molecule `O=C(NC12CC3CC(CC(C3)C1)C2)Oc1ccc(Cl)cc1C(=O)Nc1ccc(Br)cc1`, the MIC came to 0.98 µM (≈ 0.494 µg/mL) in assay [1]; 1.95 µM (≈ 0.982 µg/mL) in assay [2]; 1.95 µM (≈ 0.982 µg/mL) in assay [3]; 3.9 µM (≈ 1.96 µg/mL) in [4]; 0.98 µM (≈ 0.494 µg/mL) in assay [5]; 1.95 µM (≈ 0.982 µg/mL) in assay [6]. In addition, the MIC is above 500 µM in assay [7]; above 500 µM in [8]; above 250 µM in assay [9]; above 250 µM in assay [10]; above 250 µM in assay [11]; above 250 µM in [12]. The MIC in assay [13] is 31.2 µM (≈ 15.7 µg/mL); in [14], 125 µM (≈ 63 µg/mL); in [15], above 125 µM; in assay [16] it was above 125 µM; in [17], above 125 µM; in assay [18] it was above 125 µM. Further, the MIC in assay [19], in [20], in [21], in assay [22], in assay [23] and in assay [24] was above 125 µM throughout. The MIC in [25] is above 125 µM; in assay [26] it was above 125 µM; in assay [27] it was 7.81 µM (≈ 3.93 µg/mL); in [28], 7.81 µM (≈ 3.93 µg/mL).

Consider `OC(Cn1cncn1)(Cn1cncn1)c1ccc(F)cc1F` [FLUCONAZOLE], for which the MIC is 0.24 µM (≈ 0.0735 µg/mL) in assay [15]; 0.24 µM (≈ 0.0735 µg/mL) in assay [16]; above 500 µM in assay [17]; above 500 µM in [18]; 125 µM (≈ 38.3 µg/mL) in [19]; 250 µM (≈ 76.6 µg/mL) in [20]. Further, the minimal inhibitory concentration (MIC) in assay [21] is 31.2 µM (≈ 9.57 µg/mL); in [22], 500 µM (≈ 153 µg/mL); in [23], 250 µM (≈ 76.6 µg/mL); in [24] it was 500 µM (≈ 153 µg/mL); in assay [25], above 500 µM; in assay [26] it was above 500 µM. Besides, the MIC in [27] worked out at 7.81 µM (≈ 2.39 µg/mL); in assay [28] it was 125 µM (≈ 38.3 µg/mL).

On to `CC1(C)S[C@@H]2[C@H](NC(=O)Cc3ccccc3)C(=O)N2[C@H]1C(=O)O` [PENICILLIN G], for which the MIC stood at 0.98 µM (≈ 0.328 µg/mL) in assay [1]; 0.98 µM (≈ 0.328 µg/mL) in assay [2]; 62.5 µM (≈ 20.9 µg/mL) in assay [3]; 125 µM (≈ 41.8 µg/mL) in assay [4]; 250 µM (≈ 83.6 µg/mL) in assay [5]; 250 µM (≈ 83.6 µg/mL) in assay [6]. For the same molecule, the MIC in [7] stood at 7.81 µM (≈ 2.61 µg/mL); in assay [8], 15.6 µM (≈ 5.22 µg/mL); in assay [9] it was 125 µM (≈ 41.8 µg/mL); in assay [10], 125 µM (≈ 41.8 µg/mL); in [11], 500 µM (≈ 167 µg/mL); in [12], 500 µM (≈ 167 µg/mL). In addition, the minimal inhibitory concentration (MIC) in [13] and in [14] was above 500 µM in each case.

The term MIC denotes the smallest concentration in the dilution series that meets the test's criterion for growth inhibition.
